The source made the active and inactive calls. The calls are words filed in the database; no cut-off is given here.
Key:
[1] = molecular target: T1, Leukotriene A-4 hydrolase (Homo sapiens) (UniProt P09960); experiment: Inhibition of LTA4H hydrolase activity (unknown origin) assessed as reduction in LTB4 formation at 100 uM by enzyme linked immunosorbent assay
T1 sequence (whole entry): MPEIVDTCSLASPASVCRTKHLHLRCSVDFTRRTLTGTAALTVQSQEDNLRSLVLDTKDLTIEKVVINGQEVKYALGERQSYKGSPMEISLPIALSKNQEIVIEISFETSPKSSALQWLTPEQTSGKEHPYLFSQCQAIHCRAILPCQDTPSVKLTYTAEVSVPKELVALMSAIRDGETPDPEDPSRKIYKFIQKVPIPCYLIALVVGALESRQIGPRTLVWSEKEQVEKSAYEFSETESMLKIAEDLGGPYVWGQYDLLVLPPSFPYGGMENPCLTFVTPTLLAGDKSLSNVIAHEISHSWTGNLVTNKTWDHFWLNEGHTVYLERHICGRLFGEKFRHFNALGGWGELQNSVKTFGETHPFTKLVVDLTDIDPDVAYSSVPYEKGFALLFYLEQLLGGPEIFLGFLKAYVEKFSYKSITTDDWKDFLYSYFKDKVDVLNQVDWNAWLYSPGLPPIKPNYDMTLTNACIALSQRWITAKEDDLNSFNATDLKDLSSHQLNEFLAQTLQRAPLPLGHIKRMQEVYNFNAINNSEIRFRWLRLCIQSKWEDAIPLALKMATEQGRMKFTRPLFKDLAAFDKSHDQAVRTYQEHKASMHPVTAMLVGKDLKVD
Procedure, shortened: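 LTA4H hydrolase activity read as LTB4 formation by ELISA. Compound handled as in the 15-LOX assay.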

[2] = molecular target: T2, Prostaglandin E synthase (Homo sapiens) (UniProt O14684); experiment: Inhibition of mPGES-1 (unknown origin) assessed as reduction in conversion of PGH2 to PGE2 at 100 uM by EIA method
T2 sequence (whole entry): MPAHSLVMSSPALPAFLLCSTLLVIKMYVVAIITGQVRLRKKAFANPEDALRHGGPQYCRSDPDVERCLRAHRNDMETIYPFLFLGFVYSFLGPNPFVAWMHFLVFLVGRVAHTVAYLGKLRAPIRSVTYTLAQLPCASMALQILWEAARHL
Procedure, shortened: (§1)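 mPGES-1 activity taken as conversion of PGH2 to PGE2, with PGE2 measured by EIA. Compound handled as in the 15-LOX assay.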

Prostaglandin E synthase = molecular target: T3, Prostaglandin E synthase (Homo sapiens, UniProt O14684); experiment: Inhibition of mPGES-1 (unknown origin) assessed as reduction in conversion of PGH2 to PGE2 by EIA method; procedure, shortened: as §1
T3 sequence (O14684 whole entry): T2 sequence (whole entry)

[3] = molecular target: T4, Polyunsaturated fatty acid lipoxygenase ALOX15 (Homo sapiens) (UniProt P16050); experiment: Activation of 15-LOX in human whole blood assessed as 5-HETE production at 100 uM pre-incubated for 20 mins before stimulation with LPS and A23187 for 120 mins in presence of 2 uM 5-LOX inhibitor Zileuton by LC-MS/MS method; format: tissue-based
T4 sequence (whole entry): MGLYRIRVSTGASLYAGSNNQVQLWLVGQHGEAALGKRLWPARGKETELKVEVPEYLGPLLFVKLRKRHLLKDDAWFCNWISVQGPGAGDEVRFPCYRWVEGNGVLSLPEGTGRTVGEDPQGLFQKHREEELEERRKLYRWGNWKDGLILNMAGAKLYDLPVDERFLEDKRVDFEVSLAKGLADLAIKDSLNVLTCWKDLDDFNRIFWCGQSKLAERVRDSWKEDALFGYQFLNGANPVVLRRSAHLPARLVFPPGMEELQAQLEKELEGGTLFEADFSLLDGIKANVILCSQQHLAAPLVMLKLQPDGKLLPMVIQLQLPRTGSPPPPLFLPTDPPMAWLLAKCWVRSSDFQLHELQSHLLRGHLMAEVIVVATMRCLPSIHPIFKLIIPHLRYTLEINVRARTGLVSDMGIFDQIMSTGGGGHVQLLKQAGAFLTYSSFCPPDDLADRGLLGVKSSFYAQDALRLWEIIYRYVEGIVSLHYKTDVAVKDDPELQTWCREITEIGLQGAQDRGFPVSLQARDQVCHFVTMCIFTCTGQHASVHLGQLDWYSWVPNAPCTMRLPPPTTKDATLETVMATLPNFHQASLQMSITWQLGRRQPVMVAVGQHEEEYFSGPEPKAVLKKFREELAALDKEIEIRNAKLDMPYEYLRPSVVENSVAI
Procedure, shortened: (§2)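 Human blood preincubated 20 min at 37 °C with DMSO vehicle or compound in DMSO. LPS added at 100 μg/mL for 24 h at 37 °C, then A23187 at 20 μg/mL final. Samples frozen in liquid nitrogen at time points, lysed by freeze–thaw, with PGB2 internal standard. Analysed by C18 LC-MRM MS, negative ion. Change = control-normalized concentration minus 1, ×100%; 120 min value from AUC.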

[4] = molecular target: T4, Polyunsaturated fatty acid lipoxygenase ALOX15 (Homo sapiens); experiment: Activation of 15-LOX in human whole blood assessed as reduction in TXB2 production at 100 uM pre-incubated for 20 mins before stimulation with LPS and A23187 for 120 mins in presence of 2 uM 5-LOX inhibitor Zileuton by LC-MS/MS method; format: tissue-based; procedure, shortened: as §2
[5] = molecular target: T4, Polyunsaturated fatty acid lipoxygenase ALOX15 (Homo sapiens); experiment: Activation of 15-LOX in human whole blood assessed as reduction in PGE2 production at 100 uM pre-incubated for 20 mins before stimulation with LPS and A23187 for 120 mins in presence of 2 uM 5-LOX inhibitor Zileuton by LC-MS/MS method; format: tissue-based; procedure, shortened: as §2
[6] = molecular target: T4, Polyunsaturated fatty acid lipoxygenase ALOX15 (Homo sapiens); experiment: Activation of 15-LOX in human whole blood assessed as 13-HODE production at 100 uM pre-incubated for 20 mins before stimulation with LPS and A23187 for 120 mins in presence of 2 uM 5-LOX inhibitor Zileuton by LC-MS/MS method; format: tissue-based; procedure, shortened: as §2
[7] = molecular target: T4, Polyunsaturated fatty acid lipoxygenase ALOX15 (Homo sapiens); experiment: Activation of 15-LOX in human whole blood assessed as reduction in 5-HETE production at 100 uM pre-incubated for 20 mins before stimulation with LPS and A23187 for 120 mins in presence of 2 uM […] inhibitor Zileuton by LC-MS/MS method; format: tissue-based; procedure, shortened: as §2

inhibition [1]: < 5%
inhibition [2]: 63%
IC50 (Prostaglandin E synthase): 20 µM
Activity [3]: 59%
Activity [4]: Active
Activity [5]: Active
Activity [6]: 67%
Activity [7]: Active
SMILES: CN1CCN(CC(=O)N2N=C3/C(=C/c4ccccc4)CCCC3C2c2ccccc2)CC1 (stereo not drawn)

From ChEMBL document CHEMBL3817796, “Discovery of Novel 15-Lipoxygenase Activators To Shift the Human Arachidonic Acid Metabolic Network toward Inflammation Resolution” (J Med Chem, 2016)
